In EPA's CvTdb concentration-time database:
Several values for one entry are separate records, joined by “and”; a condition that tells them apart may be missing. Identical values can stand only once.

Tested on: mouse
Test: concentration in blood after dosing; negative times count back from the end of exposure
Conditions: dosed: tert-amyl methyl ether, inhalation, duration: 6 hr, CD-1 (Charles River)
In short: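 Sampling and analytical methods are those of each source and frequently went unreported. The concentration-versus-time and amount-versus-time points were compiled from published in vivo toxicokinetic studies and two structured collections. Most were digitised from plot screenshots with WebPlotDigitizer, with others copied from tables, in the reported units.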

CCC(C)(C)OC [tertiary amyl methyl ether]
Conditions	concentration in blood [µg/mL]
0.102 h, 100 ppm, male	0.239
0.1024 h, 100 ppm, male	0.295
0.1031 h, 100 ppm, male	0.389
0.1368 h, 500 ppm, male	3.51
0.1371 h, 500 ppm, male	4.13
0.1374 h, 500 ppm, male	4.84
0.1381 h, 500 ppm, male	6.06
0.1502 h, 100 ppm, male	0.655
0.1928 h, 2500 ppm, male	29.9
0.1936 h, 2500 ppm, male	24.4
0.3202 h, 500 ppm, male	2.39
0.3841 h, 2500 ppm, male	24.8
0.385 h, 2500 ppm, male	19.7
0.3858 h, 2500 ppm, male	14.7
0.4399 h, 100 ppm, male	0.209
0.444 h, 2500 ppm, female	22.7
0.4444 h, 2500 ppm, female	20.1
0.4448 h, 2500 ppm, female	17.2
0.4618 h, 100 ppm, male	0.127
0.4629 h, 100 ppm, male	0.273
0.8712 h, 500 ppm, male	0.0374
0.8718 h, 500 ppm, male	1.26
0.9575 h, 2500 ppm, male	15.1
0.9591 h, 2500 ppm, male	4.95
0.9832 h, 2500 ppm, female	10
1.014 h, 2500 ppm, female	15.5
1.656 h, 100 ppm, male	0.0026
2.039 h, 2500 ppm, male	5.35
2.04 h, 2500 ppm, male	0.286
9.736 h, 500 ppm, male	0.0671
9.816 h, 100 ppm, male	0.00138
9.95 h, 2500 ppm, male	0.153
17.75 h, 100 ppm, male	0.00394
17.86 h, 2500 ppm, male	0.441
57.5 min, 2500 ppm, male	10
224 s, 2500 ppm, female	37.5
226 s, 2500 ppm, female	34.9
229 s, 2500 ppm, female	29.4

during exposure
Conditions	concentration in blood
-171 s, 100 ppm, male	1.33 µg/mL
-165 s, 100 ppm, male	1.57 µg/mL
-160 s, 100 ppm, male	1.75 µg/mL
-6 h, 100 ppm, male	1.19 µg/mL
-6 h, 2500 ppm, male	19.4 µg/mL
-5.956 h, 100 ppm, male	1.08 µg/mL
-5.842 h, 100 ppm, male	1.22 µg/mL
-5.755 h, 100 ppm, male	0.806 µg/mL
-5.69 h, 500 ppm, male	7.23 µg/mL
-5.688 h, 500 ppm, male	9.58 µg/mL
-5.663 h, 100 ppm, male	1.04 µg/mL
-5.662 h, 100 ppm, male	1.1 µg/mL
-5.642 h, 100 ppm, male	0.814 µg/mL
-5.627 h, 2500 ppm, female	37.5 µg/mL
-5.168 h, 500 ppm, male	7.23 µg/mL
-5.167 h, 500 ppm, male	8.96 µg/mL
-5.138 h, 500 ppm, male	5.9 µg/mL
-5.124 h, 100 ppm, male	0.78 µg/mL
-5.123 h, 100 ppm, male	0.866 µg/mL
-5.122 h, 100 ppm, male	1.09 µg/mL
-5.094 h, 2500 ppm, female	64.1 µg/mL
-5.092 h, 2500 ppm, female	54.4 µg/mL
-5.089 h, 2500 ppm, female	32.5 µg/mL
-5.084 h, 2500 ppm, male	49.4 µg/mL
-5.083 h, 2500 ppm, male	44.3 µg/mL
-5.081 h, 2500 ppm, male	34.6 µg/mL
-5.077 h, 2500 ppm, male	9.69 µg/mL
-5.053 h, 2500 ppm, male	59.5 µg/mL
-4.247 h, 500 ppm, male	9.57 µg/mL
-4.246 h, 500 ppm, male	11.4 µg/mL
-4.245 h, 500 ppm, male	12 µg/mL
-4.086 h, 100 ppm, male	0.926 µg/mL
-4.061 h, 100 ppm, male	1.22 µg/mL
-4.06 h, 100 ppm, male	1.36 µg/mL
-4.007 h, 2500 ppm, male	71.7 µg/mL
-4.005 h, 2500 ppm, male	61.1 µg/mL
-3.988 h, 2500 ppm, female	67.1 µg/mL
-3.987 h, 2500 ppm, female	61.6 µg/mL
-3.974 h, 2500 ppm, male	66.6 µg/mL
-3.972 h, 2500 ppm, male	49.3 µg/mL
-2.21 h, 500 ppm, male	33.8 µg/mL
-2.166 h, 2500 ppm, male	78.8 µg/mL
-2.165 h, 2500 ppm, male	72.5 µg/mL
-2.164 h, 2500 ppm, male	66.2 µg/mL
-2.159 h, 2500 ppm, female	96.1 µg/mL
-2.144 h, 100 ppm, male	1.31 µg/mL and 1.34 µg/mL
-2.142 h, 100 ppm, male	1.57 µg/mL
-2.129 h, 500 ppm, male	11.9 µg/mL
-2.128 h, 500 ppm, male	13.7 µg/mL
-2.127 h, 500 ppm, male	15.5 µg/mL
-2.125 h, 2500 ppm, female	81.4 µg/mL
-2.122 h, 100 ppm, male	1.22 µg/mL
-0.1963 h, 500 ppm, male	12 µg/mL
-0.1937 h, 500 ppm, male	17.2 µg/mL
-0.1933 h, 500 ppm, male	17.8 µg/mL
-0.1652 h, 2500 ppm, male	83.4 µg/mL
-0.1636 h, 2500 ppm, male	73.7 µg/mL
-0.1617 h, 2500 ppm, male	61.5 µg/mL
-0.1057 h, 2500 ppm, female	101 µg/mL
-0.1034 h, 2500 ppm, female	86.4 µg/mL
-0.1026 h, 2500 ppm, female	81.3 µg/mL
